From ChEMBL document CHEMBL1143905, “Synthesis of barbiturate-based methionine aminopeptidase-1 inhibitors” (Bioorg Med Chem Lett, 2008) come the findings set out here.

SMILES strings stand for the structures. Where only a bound is given, the exact number is not on record here.

The test can be described thus: Inhibition of Escherichia coli methionine aminopeptidase 1. The gist of the method: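 Coupled chromogenic assay at room temperature: 50 mM HEPES pH 7.5, 100 μM CoCl2, 400 μM Met-Pro-pNA substrate, 0.25–4.0 μM MetAP-1 enzyme, 10–25 μM proline aminopeptidase as coupling enzyme, varying inhibitor concentrations. pNA release read at 405 nm. Ki obtained by non-linear regression assuming a competitive steady-state model.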
Take `CN1C(=O)C(=Cc2ccc(C(=O)O)cc2)C(=O)N(C)C1=O`: the Ki is over 100 µM.
In the case of `O=C1NC(=O)C(=Cc2ccc(O)cc2)C(=O)N1` it was 4 µM; in that of `CN1C(=O)C(=Cc2cccc([N+](=O)[O-])c2)C(=O)N(C)C1=O`, over 100 µM; in that of `CN(C)c1ccc(C=C2C(=O)NC(=S)NC2=O)cc1`, over 100 µM.
The compound `O=C1NC(=O)C(=Cc2ccc(F)cc2)C(=O)N1` showed an inhibition constant Ki of 89 µM.
Compound `O=C1NC(=S)NC(=O)C1=Cc1ccc(F)cc1` displayed an inhibitory constant (Ki) of over 100 µM.
In the case of `O=C1NC(=S)NC(=O)C1=C/C=C/c1ccccc1` it was over 100 µM.
Consider `CN1C(=O)C(=C/C=C/c2ccc(N(C)C)cc2)C(=O)N(C)C1=O`, for which the Ki is over 100 µM.
As to `CN(C)c1ccc(/C=C/C=C2C(=O)NC(=O)NC2=O)cc1`, the Ki stood at 0.05 µM.
In the case of `COc1ccc(C=C2C(=O)N(C)C(=O)N(C)C2=O)cc1` it was over 100 µM; in that of `CN1C(=O)C(=Cc2ccccc2)C(=O)N(C)C1=O`, over 100 µM.
Then `CN(C)c1ccc(C=C2C(=O)NC(=O)NC2=O)cc1`, with 13 µM; and `COc1ccc(C=C2C(=O)NC(=S)NC2=O)cc1`, with 87 µM; and `O=C1NC(=O)C(=C/C=C/c2ccccc2)C(=O)N1`, with 12 µM.
In the case of `COc1ccc(C=C2C(=O)NC(=O)NC2=O)cc1` it was 25 µM; in that of `CN1C(=O)C(=C/C=C/c2ccccc2)C(=O)N(C)C1=O`, over 100 µM; in that of `O=C1NC(=S)NC(=O)C1=Cc1ccc(C(=O)O)cc1`, over 100 µM.
In turn, `O=C1NC(=O)C(=Cc2ccc([N+](=O)[O-])cc2)C(=O)N1` displayed a Ki of 105 µM.
As for `CN1C(=O)C(=Cc2ccc(O)cc2)C(=O)N(C)C1=O`, the Ki is over 100 µM.
Regarding `O=C1NC(=S)NC(=O)C1=Cc1ccc(O)cc1`, the Ki is over 100 µM.
Then `CN1C(=O)C(=Cc2ccc(F)cc2)C(=O)N(C)C1=O`, with over 100 µM; and `O=C1NC(=O)C(=Cc2cccc([N+](=O)[O-])c2)C(=O)N1`, with 29 µM.
Compound `O=C1NC(=S)NC(=O)C1=Cc1ccccc1` yielded a Ki of over 100 µM.
Turning to `O=C1NC(=O)C(=Cc2ccc(C(=O)O)cc2)C(=O)N1`, the inhibition constant Ki stood at 335 µM.
With `O=C1NC(=S)NC(=O)C1=Cc1ccc([N+](=O)[O-])cc1`, the inhibition constant Ki is over 100 µM.
`CN(C)c1ccc(/C=C/C=C2C(=O)NC(=S)NC2=O)cc1` came in with a Ki of 17 µM.
`CN1C(=O)C(=Cc2ccc([N+](=O)[O-])cc2)C(=O)N(C)C1=O` returned a Ki of over 100 µM.
`O=C1NC(=S)NC(=O)C1=Cc1cccc([N+](=O)[O-])c1` yielded a Ki of over 100 µM.
Then `O=C1NC(=O)C(=Cc2ccccc2)C(=O)N1`, with 517 µM; and `CN1C(=O)C(=Cc2ccc(N(C)C)cc2)C(=O)N(C)C1=O`, with over 100 µM.

Broadly, the Ki is a measure of affinity in units of concentration, obtained from inhibition or displacement. Read a low Ki as higher affinity.
